In the library only some 1.9% were active in any assay of this set; here they are far more common.
NR2E3 ag-1: agonists of human nuclear receptor NR2E3; GST-NR2E3/biotin-RetCOR TR-FRET, 1536-well; inhibition of corepressor binding, % at 4.78 µM; 320,000 compounds, 0.12% hits; AID 2300;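 active means percent inhibition above the cutoff of mean plus 3 SD of all tested compounds, set per screening campaign, cut at about 20% in these data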;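 further: 0% = DMSO wells and 100% = biotin wells as full block of FRET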
Target sequence (Q9Y5X4 whole entry, looked up): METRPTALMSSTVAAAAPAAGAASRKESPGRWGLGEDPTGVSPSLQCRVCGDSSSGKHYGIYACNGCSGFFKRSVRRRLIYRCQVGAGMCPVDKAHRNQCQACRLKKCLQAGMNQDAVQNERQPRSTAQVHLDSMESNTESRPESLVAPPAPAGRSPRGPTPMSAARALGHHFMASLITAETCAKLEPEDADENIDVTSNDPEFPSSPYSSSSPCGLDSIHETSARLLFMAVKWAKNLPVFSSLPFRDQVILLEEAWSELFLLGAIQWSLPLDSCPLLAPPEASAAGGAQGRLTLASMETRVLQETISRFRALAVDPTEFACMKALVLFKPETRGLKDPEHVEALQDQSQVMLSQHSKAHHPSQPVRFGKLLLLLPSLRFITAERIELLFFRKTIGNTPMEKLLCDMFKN
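System: GST-tagged NR2E3 plus biotinylated RetCOR corepressor; Amount: 1.35 nM GST-tagged NR2E3 final; Dosing: single nominal compound dose of 4.8 µM; Schedule: 5 h incubation at 4 °C; Technique: TR-FRET with europium anti-GST and streptavidin-D2, 340 nm excitation; Controls: biotin wells as high control, 0.6% DMSO wells as low control.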
PG9 binder: binds the HIV-1 gp120 antibody PG9; inhibition, % at 6.7 µM; TR-FRET gp120-PG9 antibody binding; 360,000 compounds, 0.43% hits; in the data active means inhibition above about 8.5%
SKN-1 block: C. elegans SKN-1 inhibition. C. elegans VP596 Pgst-4::GFP/RFP ratio, acrylamide-induced, 24 h. inhibition, % at 21.8 µM. 360,000 compounds, 0.49% hits. AID 624304;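 active means interference check ratio from 0.5 to 1.5 plus GFP to RFP signal ratio inhibition reaching or exceeding a fixed threshold, cut at about 30% in these data, passing the limit was not always enough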
Rev-erbA mod: modulates human Rev-erb alpha binding to DNA; P20393; Rev-erbα–FITC-DNA binding, fluorescence polarization, 90 min; activity, % at 10 µM; 370,000 compounds, 0.79% hits; AID 1259318;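 active means activity above about 14%, limit read from the data; passing the limit was not always enough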;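 further: 0% = DMSO wells with 35 nM protein and 100% = DMSO wells with 750 nM protein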
MT1-MMP act inh: blocks activation of human MT1-MMP; P50281; HT1080 RFP-PRO-GFP cells, GFP/RFP ratio fluorescence, overnight; percent of plate control window, DMSO zero; GFP/RFP ratio change, % at 20 µM; 360,000 compounds, 0.061% hits; AID 651647;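 active means GFP/RFP ratio change of at least 30% with cell ATP level not reduced by more than half and red fluorescence within 50% of control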
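Material – HT1080 RFP-PRO-GFP cells · Control set – DMSO wells and RFP-L50D-GFP cells · Incubation – overnight cell settling, then overnight compound exposure, 37 °C, 5% CO2 · Compound dosing – single-point 20 µM compound, 1% DMSO · Read-out – GFP/RFP fluorescence ratio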
NR2E3 ag-2: human photoreceptor-specific nuclear receptor agonism | Q9Y5X4 | CHO-S Gal4-NCOR/VP16-NR2E3 two-hybrid, luciferase | inhibition of corepressor binding, % at 3.98 µM | 360,000 compounds, 0.35% hits;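 active means inhibition above the mean of all tested compounds plus 3 SD, cut at about 70% in these data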;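 further: 0% = DMSO with NR2E3 transfected cells and 100% = cells lacking NR2E3 construct; higher means lower luciferase signal from less NR2E3 corepressor binding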
* marks the source's active call; other numbers are inactive results; nt = no result shown.

SMILES | NR2E3 ag-1 | PG9 binder | SKN-1 block | Rev-erbA mod | MT1-MMP act inh | NR2E3 ag-2
COc1cc(C2Nc3cccc4cccc(c34)N2)ccc1OC(C)=O | 0.6 | nt | -18.2 | nt | 31.2* | -7.4
Cc1ccc(/C=C2\CCC3=C2OC(N)=C(C#N)C3c2ccc(C)cc2)cc1 (stereo not given) | 2.7 | nt | 35.2* | nt | -171.6 | -14.5
Cc1onc(-c2ccccc2)c1C(=O)NCC1CCN(C(=O)C(=O)c2cccs2)CC1 | nt | -2.2 | nt | -5.2 | nt | nt
COc1cc(NS(=O)(=O)c2ccc(Br)cc2)c(OC)cc1NC(=O)c1ccco1 | 1.9 | -0.6 | 48.2* | -2.2 | -1.6 | -12.6
N#Cc1c(-c2ccc(Cl)cc2)n(O)c2ccccc12 | nt | nt | 20.3 | nt | 2.8 | 98.5*
Cc1ccc(S(=O)(=O)c2nc(Nc3ccccc3N3CCOCC3)sc2Cl)cc1 | 0.5 | -1.4 | 2.4 | 0.3 | -18.2 | -21.5
COc1ccc(OCC(=O)Sc2ccc(C)cc2)cc1 | 2.7 | -2.6 | 43.3* | 6.3 | 1.5 | -13.6
CCOC(=O)C1=C(C(=O)OCC)C2N(Cc3ccc(C#N)cc3)c3ccccc3[C@@]23C[C@@H](C(=O)OC)N(S(=O)(=O)c2ccc(OC)cc2)C3=N1 (stereo not given in full) | nt | -0.5 | nt | -0.9 | nt | nt
CCc1ccc(Nc2oc(C)cc(=O)c2C(C)=O)cc1 | 0.7 | 0.9 | 69.2* | -4.5 | -6.2 | -10.4
Cn1c(N=Nc2ccccc2)nc2ccccc21 | -2.6 | -8.3 | 39.6* | 4.4 | 1.9 | -102.6
CCc1ccc(C2C(C#N)=C(N)N(N(C)C)C3=C2C(=O)CCC3)cc1 (stereo not given) | 0.4 | -2.9 | 36.2* | 6.8 | -0.4 | -66.3
CCCCOCC1CN(CCCC)S(=O)(=O)c2c(Oc3ccc(SC)c(C)c3)cccc2O1 (stereo not given) | nt | -1.0 | nt | 2.9 | nt | nt
CCCOC(=O)c1cc(=O)[nH]c2ccccc12 | 1.5 | -1.2 | 36.8* | -3.9 | 6.7 | 8.1
CCN1CCN(C(=O)c2cc(-c3cccnc3)nc3ccc(Br)cc23)CC1 | 6.4 | 6.8 | -14.6 | 7.0 | -1.0 | -9.4
Cc1c(NC(=O)c2ccc(N3CCCC3)c([N+](=O)[O-])c2)cccc1-c1nc2ccccc2s1 | 0.1 | -1.1 | 14.7 | 4.5 | 16.3 | -39.4
C[C@H](CO)N1C[C@H](C)[C@@H](CN(C)S(C)(=O)=O)OCc2cn(nn2)CCCC1=O | nt | 0.1 | nt | 0.2 | nt | nt
CCSc1ncnc2c1oc1ccccc12 | -4.0 | -0.4 | 3.9 | 0.0 | 4.1 | -6.3
C=CC[C@]1(c2ccccc2)C(=O)N2C[C@H]3CON(C)[C@H]3C[C@H]2c2ccccc21 | nt | -1.2 | nt | -3.2 | nt | nt
CCC(C)(C)NC(=O)C(c1cccn1C)N(C(=O)Cn1nnc2ccccc21)c1ccc(OC)cc1OC (stereo not given) | -1.4 | -0.8 | 43.2* | -2.6 | -4.5 | -11.3
CCOC(=O)C1CCN(C(=O)c2ccc3c(c2)S(=O)(=O)c2ccccc2C3=O)CC1 | -2.0 | -1.4 | 35.9* | 1.4 | 3.4 | -15.7
Cc1nc(SCc2nc3c(C)cccc3[nH]2)c2oc3ccccc3c2n1 | nt | -2.1 | -0.3 | 7.2 | -1.7 | 33.4
CCN(CC)C(=O)CC[C@@H]1CC[C@]2(CCCN(C(=O)c3ccccc3)C2)O1 | nt | nt | nt | -4.5 | nt | nt
Clc1cccc(CSc2ncn(-c3ccccc3)n2)c1 | 2.7 | -0.1 | 49.2* | -0.3 | -1.4 | -38.4
CCN=c1scc(-c2ccccc2)n1/N=C/c1ccccn1 | 0.7 | nt | 44.2* | nt | -1.0 | -151.2
CSc1nc(C)c2c(n1)N(c1ccc(F)cc1)CC2 | 0.2 | 10.3* | 9.4 | 16.1 | 2.8 | -16.4
SMILES | NR2E3 ag-1 | PG9 binder | SKN-1 block | Rev-erbA mod | MT1-MMP act inh | NR2E3 ag-2
COc1ccc(-n2c(SCC(=O)Nc3ccc(OCc4ccccc4)cc3)nnc2-c2ccc(C)cc2)cc1 | nt | nt | nt | -1.2 | nt | nt
O=C(NC(=S)Nc1ccccc1[N+](=O)[O-])c1ccccc1 | 0.7 | -0.2 | 2.8 | 2.4 | 1.9 | -75.0
CC(C)(C)S(=O)(=O)N1C[C@@H]2CC(=O)C=C2[C@H]1CCO | nt | 0.6 | nt | -3.7 | nt | nt
CC1=NOC(=O)/C1=C/c1ccc(-c2ccc(Cl)cc2)o1 | 4.4 | nt | 37.4* | nt | -6.2 | -31.6
CCC(C(=O)N(C(C)C)C(C)C)c1ccccc1 (stereo not given) | 1.3 | -0.7 | 36.8* | -1.4 | 3.1 | 6.1
CC(C)C(=O)NCCc1nc(-c2ccccc2Cl)no1 | -2.0 | 1.7 | 35.9* | 0.4 | 7.5 | -24.0
COCCNC(=O)c1nn2c(C(F)(F)F)cc(-c3ccccc3)nc2c1Br | nt | 1.3 | 6.8 | -4.0 | -1.8 | 2.1
CCC(=O)N1CCN(c2ccc(NC(=O)c3cc4ccccc4o3)cc2Cl)CC1 | 2.7 | -1.9 | 30.7* | 7.7 | -15.4 | 21.1
O=C(Nc1ccc2nc(-c3ccccc3)oc2c1)c1ccco1 | -0.2 | -0.8 | 75.3* | 3.6 | 5.2 | -98.9
C[C@@H]1CN([C@H](C)CO)C(=O)c2cc(NS(=O)(=O)c3ccccc3)ccc2O[C@@H](C)CCCCO[C@@H]1CN(C)Cc1ccccc1 | nt | -0.7 | nt | 0.3 | nt | nt
COc1ccc(NC(=O)NNC(=O)CCn2nc(C)c([N+](=O)[O-])c2C)cc1OC | nt | nt | nt | -5.6 | nt | nt
O=C(CCCCCN1C(=O)C2C3C=CC(C3)C2C1=O)Nc1cc(F)cc(F)c1 (stereo not given) | nt | nt | nt | 6.4 | nt | nt
COc1ccc(-c2cc(=O)c3c(O)cc(O[C@@H]4O[C@H](CO[C@H]5O[C@H](C)[C@@H](O)[C@H](O)[C@@H]5O)[C@@H](O)[C@H](O)[C@H]4O)cc3o2)cc1O | nt | nt | nt | 4.2 | nt | nt
Cc1ccc2sc(NC(=O)c3cccc(N4C(=O)CCC4=O)c3)nc2c1C | 1.8 | 1.1 | 37.5* | 4.2 | -1.5 | 2.4
O=C(NC(c1ccc(Cl)cc1)c1ccsc1)C1CCN(CCOc2ccc(Cl)cc2)CC1 (stereo not given) | nt | -0.3 | -8.0 | 0.4 | 1.9 | -6.1
Fc1ccc(-c2nc(-c3cnccn3)no2)c(Cl)c1 | 1.7 | -0.2 | 37.8* | 0.4 | -1.0 | -173.3
O=C(Nc1ccc2oc(-c3cccnc3)nc2c1)c1ccc(Br)o1 | 1.2 | 0.3 | 35.5* | -1.3 | 0.0 | -8.3
O=S(=O)(c1ccccc1)N1CCCc2nc(-c3ccccc3)ccc21 | nt | 1.9 | nt | -2.4 | nt | nt
Clc1ccc(-c2nnn(Cc3nc4ccccc4s3)n2)cc1 | 1.6 | -0.1 | 57.0* | -1.2 | 1.3 | -72.0
COC(=O)C1=C(C)N(Cc2ccccc2C(F)(F)F)C(=NCc2ccc3c(c2)OCO3)NC1c1cccc(C(F)(F)F)c1 (stereo not given) | nt | -1.3 | nt | 4.3 | nt | nt
OC(c1ccccn1)c1c[nH]c2ccccc12 (stereo not given) | -2.0 | -2.4 | 36.8* | -5.3 | -1.5 | 6.1
CC1(C)OC(=O)C2=C(C[C@@H](C3CC3)O[C@@H]2C2CC2)O1 | nt | 1.3 | 2.1 | -2.6 | -2.0 | -0.6
Cc1c(-c2ccccc2Br)nc2ccccc2c1C(=O)O | nt | 0.2 | -21.7 | -5.1 | -2.3 | -1.9
